Assay results published in ChEMBL document CHEMBL1122781, “[(Aminomethyl)aryloxy]acetic acid esters. A new class of high-ceiling diuretics. 1. Effects of nitrogen and aromatic nuclear substitution” (J Med Chem, 1984).

Experiments:
Canis familiaris [1] = assay: Diuretic activity was evaluated by measuring amount of Cl- during 0-6 hr in urine of normotensive saline loaded dogs at 0.1 mg/kg, po; assay type: ADME, organism-based, Canis lupus familiaris; design: dose 0.1 mg/kg, route oral; details: dog, in vivo
Method in brief: (§1)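 Conscious female dogs, each given one oral dose per experiment. Urine and heparinized venous plasma were taken at each collection time. Urine was centrifuged and chilled, and plasma was separated within 30 min. Both were assayed for Na+, K+, Cl−, urate and glucose. Results are mean excretion in mequiv kg−1 (6 h)−1, with at least two dogs per dose.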

Rattus norvegicus [2] = assay: Diuretic activity was evaluated by measuring amount of K+ during 0-6 hr in urine of normotensive saline loaded rats at 30.0mg/kg, po; assay type: ADME, organism-based; details: in vivo, 30 mg/kg
Method in brief: (§2)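 Male normotensive Sprague–Dawley rats (275–375 g), eight per group. Test compound or vehicle (0.2% methylcellulose in water, 2 mL/kg) is given by mouth, followed at once by a 0.9% saline load equal to 5% of body weight. Rats are housed in metabolism cages without food or water. Urine is collected at 2, 6 and 24 h and assayed for Na+, K+, Cl−, uric acid and osmolality.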

Canis familiaris [3] = assay: Diuretic activity was evaluated by measuring amount of Na+ during 0-6 h in urine of normotensive saline loaded dogs at 0.03 mg/kg, po; assay type: ADME, organism-based, Canis lupus familiaris; design: dose 0.03 mg/kg, route oral; details: dog, in vivo
Method in brief: (§3)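 Conscious dogs, each given a single oral dose per experiment, with at least two dogs per dose. Urine volume is measured; aliquots are centrifuged and chilled. Heparinized venous blood (4 mL) is drawn at each urine collection. Urine and plasma are analyzed for Na+, K+, Cl−, urate and glucose. Result is mean Na+ excretion in mequiv kg−1 (6 h)−1.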

Canis familiaris [4] = assay: Diuretic activity was evaluated by measuring amount of Na+ during 0-6 h in urine of normotensive saline loaded dogs at 1.0 mg/kg, po; assay type: ADME, organism-based, Canis lupus familiaris; design: dose 1 mg/kg, route oral; details: dog, in vivo; method in brief: as §3
Canis familiaris [5] = assay: Diuretic activity was evaluated by measuring amount of Na+ during 0-6 h in urine of normotensive saline loaded dogs at 10.0mg/kg, po; assay type: ADME, organism-based, Canis lupus familiaris; details: dog, in vivo, 10 mg/kg; method in brief: as §3
Canis familiaris [6] = assay: Diuretic activity was evaluated by measuring amount of Na+ during 0-6 hr in urine of normotensive saline loaded dogs at 3.0mg/kg, po; assay type: ADME, organism-based, Canis lupus familiaris; details: dog, in vivo, 3 mg/kg; method in brief: as §3
[7] = Diuretic activity was evaluated by measuring amount of Na+ during 0-6 hr in urine of normotensive […] monkey at 10mg/kg, po; assay type: ADME, organism-based; details: simiiformes, in vivo
Method in brief: (§4)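 Male and female cynomolgus monkeys, fasted 16–18 h with water until dosing, six per dose. Compound or vehicle is given through a nasogastric tube, then a 50 mL/kg water load. No food or water for 6 h in metabolism cages. Urine is collected at 0–1, 1–2, 2–4 and 4–6 h and analyzed for electrolytes, uric acid and glucose.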

[8] = Diuretic activity was evaluated by measuring amount of Na+ during 0-6 hr in urine of […] monkey at 3mg/kg, po; assay type: ADME, organism-based; details: simiiformes, in vivo; method in brief: as §4
Rattus norvegicus [9] = assay: Diuretic activity was evaluated by measuring amount of Na+ during 0-6 h in urine of normotensive saline loaded rats at 10.0 mg/kg, po; assay type: ADME, organism-based; design: dose 10 mg/kg, route oral; details: in vivo; method in brief: as §2
Rattus norvegicus [10] = assay: Diuretic activity was evaluated by measuring amount of Na+ during 0-6 h in urine of normotensive saline loaded rats at 3.0 mg/kg, po; assay type: ADME, organism-based; design: dose 3 mg/kg, route oral; details: in vivo; method in brief: as §2
[11] = Diuretic activity was evaluated by measuring amount of K+ during 0-6 h in urine of […] at 10 mg/kg, po; assay type: ADME, organism-based; design: dose 10 mg/kg, route oral; details: simiiformes, in vivo
Method in brief: (§5)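 Male and female cynomolgus monkeys, fasted 16–18 h with water until dosing, six per dose. Compound or vehicle was given by pediatric nasogastric tube, followed at once by a 50 mL/kg water load. Monkeys were kept in metabolism cages without food or water for 6 h. Urine was collected at 0–1, 1–2, 2–4 and 4–6 h, and volume, electrolytes, uric acid and glucose were measured.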

Rattus norvegicus [12] = assay: Diuretic activity was evaluated by measuring amount of Cl- during 0-6 hr in urine of normotensive saline loaded rats at 10.0mg/kg, po; assay type: ADME, organism-based; details: in vivo, 10 mg/kg
Method in brief: (§6)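 Male Sprague–Dawley rats (275–375 g), fed and watered ad libitum before testing but not during it, eight per group. Compound in 0.2% methylcellulose/water given orally at 2 mL/kg, immediately followed by a 0.9% saline load equal to 5% of body weight. Rats were kept in individual metabolism cages. Urine was sampled at 2, 6 and 24 h for volume, Na+, K+, Cl−, uric acid and osmolality.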

Rattus norvegicus [13] = assay: Diuretic activity was evaluated by measuring amount of Cl- during 0-6 h in urine of normotensive saline loaded rats at 30.0 mg/kg, po; assay type: ADME, organism-based; design: dose 30 mg/kg, route oral; details: in vivo; method in brief: as §6
Canis familiaris [14] = assay: Diuretic activity was evaluated by measuring amount of K+ during 0-6 hr in urine of normotensive saline loaded dogs at 0.3mg/kg, po; assay type: ADME, organism-based, Canis lupus familiaris; details: dog, in vivo; method in brief: as §1
Canis familiaris [15] = assay: Diuretic activity was evaluated by measuring amount of K+ during 0-6 h in urine of normotensive saline loaded dogs at 1.0 mg/kg, po; assay type: ADME, organism-based, Canis lupus familiaris; design: dose 1 mg/kg, route oral; details: dog, in vivo; method in brief: as §1
[16] = Diuretic activity was evaluated by measuring amount of Cl- during 0-6 h in urine of normotensive […] monkey at 10mg/kg, po; assay type: ADME, organism-based; details: simiiformes, in vivo; method in brief: as §5
[17] = Diuretic activity was evaluated by measuring amount of Cl- during 0-6 hr in urine of normotensive […] monkey at 1 mg/kg, po; assay type: ADME, organism-based; design: dose 1 mg/kg, route oral; details: simiiformes, in vivo; method in brief: as §5
[18] = Diuretic activity was evaluated by measuring amount of Cl- during 0-6 h in urine of […] monkey at 30 mg/kg, po; assay type: ADME, organism-based; design: dose 30 mg/kg, route oral; details: simiiformes, in vivo; method in brief: as §5
[19] = Diuretic activity was evaluated by measuring amount of Cl- during 0-6 h in urine of normotensive […] monkey at 3 mg/kg, po; assay type: ADME, organism-based; design: dose 3 mg/kg, route oral; details: simiiformes, in vivo; method in brief: as §5
Rattus norvegicus [20] = assay: Diuretic activity was evaluated by measuring amount of Cl- during 0-6 hr in urine of normotensive saline loaded rats at 0.1 mg/kg, po; assay type: ADME, organism-based; design: dose 0.1 mg/kg, route oral; details: in vivo; method in brief: as §6
Rattus norvegicus [21] = assay: Diuretic activity was evaluated by measuring amount of K+ during 0-6 hr in urine of normotensive saline loaded rats at 0.3mg/kg, po; assay type: ADME, organism-based; details: in vivo; method in brief: as §6
Rattus norvegicus [22] = assay: Percent change of arterial blood pressure in spontaneously hypertensive rats at the dose of 10 mg/kg (p.o.) after 24 hr (control BP(mm Hg)=219); assay type: functional; details: route oral
Rattus norvegicus [23] = assay: Percent change of arterial blood pressure in spontaneously hypertensive rats at the dose of 10 mg/kg (p.o.) after 6 hr (control BP(mm Hg)=219); assay type: functional; details: route oral
Rattus norvegicus [24] = assay: Percent change of arterial blood pressure in spontaneously hypertensive rats at the dose of 1 mg/kg (p.o.) after […] (control BP(mm Hg)=215); assay type: functional; details: route oral
Rattus norvegicus [25] = assay: Percent change of arterial blood pressure in spontaneously hypertensive rats at the dose of 1 mg/kg (p.o.) after 24 hr (control BP(mm Hg)=215); assay type: functional; details: route oral
Rattus norvegicus [26] = assay: Percent change of arterial blood pressure in spontaneously hypertensive rats at the dose of 1 mg/kg (p.o.) after 6 hr (control BP(mm Hg)=215); assay type: functional; details: route oral
Rattus norvegicus [27] = assay: Percent change of arterial blood pressure in spontaneously hypertensive rats at the dose of 3 mg/kg (p.o.) after […] (control BP(mm Hg)=221); assay type: functional; details: route oral
Canis familiaris [28] = assay: Diuretic activity was evaluated by measuring amount of Na+ during 0-6 h in urine of normotensive saline loaded dogs at 0.3 mg/kg, po; assay type: ADME, organism-based, Canis lupus familiaris; design: dose 0.3 mg/kg, route oral; details: dog, in vivo; method in brief: as §3
Rattus norvegicus [29] = assay: Diuretic activity was evaluated by measuring amount of Na+ during 0-6 hr in urine of normotensive saline loaded rats at 30.0mg/kg, po; assay type: ADME, organism-based; details: in vivo, 30 mg/kg; method in brief: as §2

## CCOC(=O)COc1ccc(C(=O)c2ccc(O)c(CN)c2)c(Cl)c1Cl.Cl
Canis familiaris [1]
  Diuretic activity: 1 m equiv kg-1
Rattus norvegicus [2]
  Diuretic activity: 3.8 m equiv kg-1
Canis familiaris [3]
  Diuretic activity: 0.5 m equiv kg-1
Canis familiaris [4]
  Diuretic activity: 5 m equiv kg-1
Canis familiaris [5]
  Diuretic activity: 6.3 m equiv kg-1
Canis familiaris [6]
  Diuretic activity: 7.5 m equiv kg-1
[7]
  Diuretic activity: 6.6 m equiv kg-1
[8]
  Diuretic activity: 5.3 m equiv kg-1
Rattus norvegicus [9]
  Diuretic activity: 14 m equiv kg-1
Rattus norvegicus [10]
  Diuretic activity: 13.9 m equiv kg-1
[11]
  Diuretic activity: 1.3 m equiv kg-1
Rattus norvegicus [12]
  Diuretic activity: 16.4 m equiv kg-1
Rattus norvegicus [13]
  Diuretic activity: 17.4 m equiv kg-1
Canis familiaris [14]
  Diuretic activity: 1 m equiv kg-1
Canis familiaris [15]
  Diuretic activity: 1.6 m equiv kg-1
[16]
  Diuretic activity: 7.2 m equiv kg-1
[17]
  Diuretic activity: 2.7 m equiv kg-1
[18]
  Diuretic activity: 6.9 m equiv kg-1
[19]
  Diuretic activity: 5.3 m equiv kg-1
Rattus norvegicus [20]
  Diuretic activity: 8.1 m equiv kg-1
Rattus norvegicus [21]
  Diuretic activity: 2.7 m equiv kg-1
Rattus norvegicus [22]
  Change: -19%
Rattus norvegicus [23]
  Change: -24%
Rattus norvegicus [24]
  Change: -17%
Rattus norvegicus [25]
  Change: -6%
Rattus norvegicus [26]
  Change: -11%
Rattus norvegicus [27]
  Change: -22%
Canis familiaris [28]
  Diuretic activity: 2.7 m equiv kg-1
Rattus norvegicus [29]
  Diuretic activity: 14.8 m equiv kg-1
